Source: PubChem
EP2 modulator = EP2 receptor modulators, cAMP readout, primary screen, cell-based, HTRF cAMP, PGE2 stimulation | EP2-expressing cells, cAMP HTRF FRET, PGE2 co-stimulation | hit rate 0.83% among 260,000 | induction, % at 25 µM;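 active means compounds whose cAMP rise, as percent of the full-agonist control response, exceeds 60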;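 further: rat C6 glioma line stably carrying human EP2 under a CMV promoter; the protocol text gives 20 µM as final concentration; 100% = response of wells given 1 µM PGE2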
MC4R antagonist = MC4R antagonists of cAMP signaling, primary screen, cell-based, TR-FRET, antagonist arm of biased-ligand search; Melanocortin receptor 4 (Homo sapiens), P32245; MC4R-expressing cells, MTII-stimulated cAMP, LANCE TR-FRET; inhibition, % at 6.5 µM; hit rate 0.48% among 360,000;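 active means inhibition above its plate's cutoff, the mean of tested wells on that plate plus 3 SD, cut at about 29% in these data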;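 further: 0% = Melanotan II alone and 100% = Melanotan II plus saturating MCL0020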
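Assay system: human MC4R-expressing U2OS cells; reagent: Melanotan II stimulation of cells; dosing: 6.5 µM single dose; timing: compound 30 min, challenge 1 h, detection 1 h; signal: TR-FRET cAMP assay; replicates: one well per compound, no replicates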
Granule exo inh = LAMP-1 surface exposure blockers, TALL-104 cells – cell-based, flow cytometry, MLPCN library, primary screen | TALL-104 LAMP-1 surface exposure; cells stimulated with thapsigargin and PMA | inhibition, % at 10 µM | hit rate 0.66% among 360,000 | AID 651702, 2012;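 active means inhibition above about 55%, limit read from the data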
EP2 antag = human EP2 receptor antagonists, primary screen, TR-FRET cAMP, C6 glioma cells | Prostaglandin E2 receptor EP2 subtype (Homo sapiens), P43116 | C6 glioma cells expressing human EP2; cells stimulated with saturating PGE2 | inhibition, % at 25 µM | hit rate 0.52% among 260,000 | AID 1422, 2008;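 active means percent inhibition above 40 after rounding to a whole number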;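 further: rat C6 glioma host cells with rolipram phosphodiesterase inhibitor present; the protocol text gives 20 µM as final concentration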
T cell HTS = modulators of CD8 T cell-vesicle binding, primary screen, mouse 2C CD8+ T cells, flow cytometry. AID 2052, 2009. 2C CD8+ T cell-vesicle binding; active compounds read low. response (vesicle binding), % at 7 µM. hit rate 0.068% among 330,000;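 active means response, share of CD8 T cells binding vesicles, and their 90th percentile fluorescence all below set limits, cut at about 80% in these data, passing the limit was not always enough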;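 further: values below 100% mean blocked vesicle binding to the CD8+ T cells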
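Material: 2C TCR transgenic mouse naive CD8+ T cells, MACS-purified. Also added: QL9-charged Drosophila Ld/ICAM-1/B7-1 vesicles. Timing: binding 1.5 h at 37 °C. Measured by: high-throughput flow cytometry with anti-B7-1 and anti-CD8 staining. Read-out: percent CD8+ FL2 mean versus row control. Controls: Unloaded micro-vesicles (low), QL9 vesicles with 0.7% DMSO (high).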
MC4R ag barr = MC4R agonists recruiting beta-arrestin, primary screen, cell-based, luminescence, agonist arm of biased-ligand search; U2OS MC4R beta-arrestin complementation; percent of melanotan II response, DMSO zero; activation, % at 8.9 µM; hit rate 0.98% among 360,000; AID 540308, 2011;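 active means activation above a per-plate cutoff, the mean activation of sample wells on that plate plus 3 SD, cut at about 8% in these data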
MC4R barr ag = MC4R beta-arrestin agonists, retest, confirmation, cell-based, luminescence, U2OS | hit rate 31% among 2,400 | activation, % at 8.9 µM | shares compounds with MC4R ag barr | AID 602192, 2012 | U2OS MC4R beta-arrestin recruitment; scaled DMSO 0%, Melanotan II 100%;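 active means mean activation across replicates above the hit cutoff set in the earlier primary screen, cut at about 8% in these data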
MOR DOR agonist = agonists of MOR-DOR heterodimerization, counter-screen for MC4R biased agonist project, cell-based, luminescence. shares compounds with MC4R ag barr. U2OS PathHunter beta-arrestin, beta-gal luminescence; percent of deltorphin B response, DMSO zero. activation, % at 9.2 µM. hit rate 5.8% among 2,400. AID 602194, 2012;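 active means mean activation across replicates exceeds the hit threshold derived in the earlier primary screen, cut at about 18% in these data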;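 further: 100% = deltorphin B at 0.9 µM final and 0% = DMSO alone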
Target sequence (P35372 whole entry, looked up): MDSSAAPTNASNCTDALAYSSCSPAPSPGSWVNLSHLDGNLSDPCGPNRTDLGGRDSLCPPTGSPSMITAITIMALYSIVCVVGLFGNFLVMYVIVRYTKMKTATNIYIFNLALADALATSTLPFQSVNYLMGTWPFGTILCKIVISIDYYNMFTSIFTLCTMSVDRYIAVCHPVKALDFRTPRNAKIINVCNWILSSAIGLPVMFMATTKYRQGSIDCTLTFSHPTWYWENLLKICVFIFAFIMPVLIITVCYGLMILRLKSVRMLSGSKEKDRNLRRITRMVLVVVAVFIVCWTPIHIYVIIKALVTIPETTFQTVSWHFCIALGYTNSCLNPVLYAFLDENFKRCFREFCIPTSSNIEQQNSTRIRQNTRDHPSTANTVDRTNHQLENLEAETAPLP
Target sequence (P41143 whole entry, looked up): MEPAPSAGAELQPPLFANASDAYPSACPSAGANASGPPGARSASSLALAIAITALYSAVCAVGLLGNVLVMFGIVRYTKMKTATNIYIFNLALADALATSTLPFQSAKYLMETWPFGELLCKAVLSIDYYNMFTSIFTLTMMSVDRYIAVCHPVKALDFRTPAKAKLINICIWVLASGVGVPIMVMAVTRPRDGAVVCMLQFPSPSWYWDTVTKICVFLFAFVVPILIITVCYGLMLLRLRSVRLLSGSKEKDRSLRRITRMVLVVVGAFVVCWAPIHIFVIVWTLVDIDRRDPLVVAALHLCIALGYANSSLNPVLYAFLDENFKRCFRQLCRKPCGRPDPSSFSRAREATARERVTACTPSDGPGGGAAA
* hit, by the source's call; i = inactive; / = no result shown. Rows were chosen to be rich in hits. Some 2.6% of all compounds tested hit in one or more screens of this group.

SMILES | EP2 modulator | MC4R antagonist | Granule exo inh | EP2 antag | T cell HTS | MC4R ag barr | MC4R barr ag | MOR DOR agonist
CCC(=O)Nc1ccc2nc(C3CC3)n(Cc3cccc(OC)c3)c(=O)c2c1 | -16 | / | / | 23 | / | / | / | /
CCC1CCCCN1C(=O)COc1c(Br)cc(Br)c2cccnc12 (stereo not drawn) | 19 | -4 | 5 | 19 | 299 | -1 | / | /
CC1CCN(CCCNC(=O)C2CCN(S(=O)(=O)N3CCCCC3)CC2)CC1 | -15 | 4 | 7 | 19 | 614 | -2 | / | /
CCN(CC(=O)Nc1c(F)cccc1F)C(=O)CNC(=O)C1CCCCC1 | / | 5 | -3 | / | 231 | -1 | / | /
COc1ccccc1-n1c(SCC(=O)NC(C)(C)C)nnc1-c1ccco1 | 12 | -2 | -3 | 5 | 239 | 0 | / | /
O=C1CC(c2ccccc2F)c2cc3c(cc2N1)CCC3 (stereo not drawn) | 26 | -5 | 0 | / | 359 | 0 | / | /
COC(=O)c1c(NC(=S)Nc2ccc(F)cc2[N+](=O)[O-])sc2c1CCCCC2 | 5 | -2 | -4 | 13 | 254 | -3 | / | /
COc1cccc(CC2(CO)CCCN(Cc3[nH]c4ccc(C)cc4c3C)C2)c1 (stereo not drawn) | -23 | 2 | 44 | 8 | 189 | 11* | 19* | 14
COc1ccc(/C=N/Nc2ccc(C(F)(F)F)cc2[N+](=O)[O-])cc1O | -29 | -8 | -2 | 6 | 141 | 20* | 4 | 4
Cc1cc(=O)oc2cc(OCC(=O)Nc3ccc(C(C)C)cc3)ccc12 | -10 | / | / | 18 | / | / | / | /
COc1ccc(/C=c2\sc3nc(=O)c(C)nn3c2=O)c(OC)c1 | 26 | 8 | 2 | 6 | 291 | -4 | / | /
CCOC(=O)Cn1c(COc2ccccc2OC)[n+](C)c2ccccc21 | / | 1 | -4 | / | 491 | -1 | / | /
CC(=O)Nc1cc(-c2ccsc2)cn2c(-c3ccc(F)cc3)cnc12 | / | -4 | 0 | / | / | 18* | 13* | 4
Nc1c(C(=O)NCc2ccc3c(c2)OCO3)nnn1Cc1ccc(Br)cc1 | -7 | -5 | -3 | 1 | 300 | 18* | 7 | 10
CCCN1CCC(CNC(=O)c2cc(C3CCCCC3)no2)CC1 | -35 | / | / | 11 | / | / | / | /
COc1ccc(O)c(C(=O)/C=C/c2cc3ccccc3o2)c1 | 8 | -1 | -2 | 19 | 162 | 3 | / | /
O=C(COc1ccccc1[N+](=O)[O-])Nc1ccc2c(c1)CCC2 | / | 2 | 3 | / | 524 | 13* | 2 | 3
O=C(CC(=O)Nc1cc(Cl)ccc1Cl)Nc1cc(Cl)ccc1Cl | / | 9 | 7 | / | 322 | 15* | 4 | 5
CN1C(=O)SC(CC(=O)N2CCC(C(=O)c3nc4ccccc4s3)CC2)C1=O (stereo not drawn) | -19 | / | / | / | / | / | / | /
CCc1cc2cc3c(cc2nc1SCC(=O)NNC(=O)c1ccccc1)OCO3 | 38 | / | / | 27 | / | / | / | /
O=C(Nc1ccc(N2CCN(c3ccc(C(F)(F)F)cn3)CC2)nc1)c1cccs1 | 9 | -1 | -3 | 6 | 576 | 1 | / | /
COc1ccc(CCN2C(=O)C(Oc3ccccc3)C2c2ccc3c(c2)OCO3)cc1 (stereo not drawn) | -4 | 7 | -3 | 5 | i | 18* | 0 | 3
CC(=O)c1nn(-c2ccc(Br)cc2)cc1C(=O)c1ccccc1 | 26 | -12 | -1 | 1 | 210 | 29* | 2 | 19*
COc1ccccc1NC(=O)Nc1nc(C(N)Cc2ccc(C(F)(F)F)cc2)cs1 (stereo not drawn) | / | -2 | 8 | / | / | 21* | 11* | 14
Cc1cc(Nc2ccc(F)c(F)c2)nc(-c2ccccc2O)n1 | 15 | 4 | 3 | 7 | 416 | 14* | 4 | 5
SMILES | EP2 modulator | MC4R antagonist | Granule exo inh | EP2 antag | T cell HTS | MC4R ag barr | MC4R barr ag | MOR DOR agonist
Cc1ccsc1/C=N/NC(=O)c1nnn(-c2nonc2N)c1CSc1ccccc1 | / | 1 | -1 | / | 344 | 11* | 6 | 10
O=C(Nc1nccs1)c1ccc(Cl)nc1 | / | -5 | -2 | / | 355 | 0 | / | /
CS(=O)(=O)c1ccc(-c2cc(NC=O)c3ncc(-c4ccc(F)cc4)n3c2)cc1 | / | -2 | -4 | / | / | 11* | 6 | 3
O=C(COC(=O)/C=C/c1cccc(Cl)c1)NC(=O)NCc1ccccc1 | / | 1 | -3 | / | 358 | 11* | 3 | 5
Nc1sc(-c2ccccc2)cc1-c1n[nH]c(=S)n1C1CCCCC1 | 9 | -16 | 18 | 6 | 940 | 11* | 7 | 8
CCOc1ccc(/C=N/OCC(=O)Nc2ccc(OCc3ccccc3)cc2)cc1OC | -8 | 12 | 3 | 4 | 880 | 13* | 8.2* | 2
CC(=O)Nc1cc(-c2ccc(C(=O)N3CCOCC3)cc2)cn2c(-c3cccc(C(C)=O)c3)cnc12 | / | 19 | -1 | / | / | 2 | / | /
COc1ccccc1-c1cc(NC=O)c2ncc(-c3ccc(F)cc3)n2c1 | / | 14 | 39 | / | / | 18* | 18* | 4
COc1cccc(-c2cnc3c(NC=O)cc(-c4cccc(NC(C)=O)c4)cn23)c1 | / | -6 | 3 | / | / | 12* | 12* | 2
CCOC(=O)Cc1ccc(NC(=O)c2cccc([N+](=O)[O-])c2)cc1 | 3 | 9 | 1 | 8 | 193 | -2 | / | /
O=C(CCCCCn1c(=S)[nH]c2ccc(N3CCOCC3)cc2c1=O)NCc1cccc(Cl)c1 | -6 | 12 | 2 | 2 | i | 9.8* | 2 | 3
Cc1cc(C)nc(/N=C(\N)Nc2ccc(OCc3ccccc3)cc2)n1 | -67 | -8 | 0 | 24 | 354 | 0 | / | /
CCc1c(C2(O)CCCCC2)[nH]c2ccc(C#N)cc12 | / | 8 | 2 | 17 | 365 | 11* | 3 | 8
Cc1ccc(NC(=O)/C(=C/c2cccc(Br)c2)NC(=O)c2ccco2)cc1 | 13 | 19 | 1 | 4 | 144 | 0 | / | /
COc1ccccc1C(C[N+](=O)[O-])c1c(N)n(C)c(=O)n(C)c1=O (stereo not drawn) | 0 | -11 | 35 | 7 | 359 | 2 | / | /
